ChEMBL document CHEMBL1123397, “Antiarrhythmic activity of 17 beta-aminoestratrienes. Comparison of 3-ols and 3-acetates with the corresponding 3-(3-amino-2-hydroxypropyl) ethers” (1986)
In brackets after ≈: the same amount, converted by molar mass. Activity calls are given as the source filed them. No cut-off for these calls is given here.

How the values were obtained:
[1] = species on record: Cavia porcellus; test: Concentration required to reduce maximum following frequencu (MFF) of isolated guinea pig atria by 25%; assay type: functional
Outline: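 Guinea pig left atria in an organ bath of Krebs solution at 35 °C, gassed with carbogen, electrically driven, isometric contractions recorded. Drugs added cumulatively; maximum following frequency determined 6 min after each concentration. Concentration reducing MFF by 25% (EC25) calculated from six preparations.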

[2] = species on record: Mus musculus; test: ED 50 value against aconitine-induced arrhythmias in mice; assay type: functional
Outline: (§1)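 Anaesthetised mice were given test compound intraperitoneally, then aconitine intravenously to induce arrhythmia. At least three doses were tested in separate groups (n = 6-10). ED50 is the dose raising the arrhythmogenic aconitine dose 50% above the control requirement.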

[3] = species on record: Mus musculus; test: ED 50 value against aconitine-induced arrhythmias in mice; IA is Inactive; assay type: functional, organism-based; outline: as §1
[4] = test system: Rattus norvegicus; test: Effective dose that antagonized arrhythmias evoked by coronary artery ligation in the rat was measured at 2.0 mg/kg dose; assay type: functional
[5] = test system: Rattus norvegicus; test: Effect on heart rate after isoprenaline induced tachycardia in the anesthetized rat at 1 mg/kg dose; assay type: functional
Outline: (§2)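 Same ligation protocol in anaesthetised male Wistar rats. Heart rate was taken from the lead II ECG at three points: just before i.v. drug or vehicle, 14 min after it (just before isoprenaline 10 μg/kg), and 1 min after isoprenaline. Pre vs post rates and isoprenaline responses vs controls were compared by Student's t test. Mean ± SEM of 7-12 observations.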

[6] = test system: Rattus norvegicus; test: Effect on heart rate before isoprenaline induced tachycardia in the anesthetized rat at 1 mg/kg dose; assay type: functional; outline: as §2
[7] = test system: Rattus norvegicus; test: Effect on heart rate on 1 min post isoprenaline induced tachycardia in the anesthetized rat at 1.0 mg/kg dose.; assay type: functional
Outline: (§3)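 Test drug or vehicle was given i.v., and isoprenaline (10 µg/kg) 14 min later. Heart rate was read from the lead II ECG just before drug, at 14 min (pre-isoprenaline) and 1 min after isoprenaline. Compared by Student's t test; 7–12 animals per group; mean ± SEM.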

[8] = test system: Rattus norvegicus; test: Compound was tested for antagonism of Ventricular Fibrilloflutter (VF) evoked by coronary artery ligation in the rat measured at 1 mg/kg dose; assay type: functional, Heart
Outline: (§4)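 Male Wistar rats, anaesthetised and artificially ventilated, with left thoracotomy; silk suture under main left coronary artery. After stabilization, test drug or vehicle i.v.; 14 min later isoprenaline 10 μg/kg; 1 min after that the ligature was tightened and VF incidence recorded over 30 min. Carotid pressure and lead II ECG monitored continuously. 7-12 animals per group.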

[9] = test system: Rattus norvegicus; test: Antagonism of Ventricular Fibrilloflutter (VF) evoked by coronary artery ligation in the rat measured at 2 mg/kg dose; assay type: functional, Heart; outline: as §4
[10] = test system: Rattus norvegicus; test: Mean change in heart rate recorded 14 min after the administration of compound.; assay type: functional; outline: as §3
[11] = species on record: Rattus norvegicus; test: Maximum increase in heart rate evoked by isoprenaline.; assay type: functional; outline: as §3
[12] = test system: Rattus norvegicus; test: Effect on heart rate after isoprenaline induced tachycardia in the anesthetized rat at 2 mg/kg dose; assay type: functional; outline: as §2
[13] = test system: Rattus norvegicus; test: Effect on heart rate before isoprenaline induced tachycardia in the anesthetized rat at 2 mg/kg dose; assay type: functional; outline: as §3
[14] = test system: Rattus norvegicus; test: Effect on heart rate on 1 min post isoprenaline induced tachycardia in the anesthetized rat at 2.0 mg/kg dose.; assay type: functional; outline: as §3
[15] = test system: Rattus norvegicus; test: Compound that antagonized arrhythmias evoked by coronary artery ligation in the rat was measured at 0.05 mg/kg dose; assay type: functional; outline: as §4
[16] = test system: Rattus norvegicus; test: Effect on heart rate on 1 min post isoprenaline induced tachycardia in the anesthetized rat at 1 mg/kg dose.; assay type: functional; outline: as §3
[17] = test system: Rattus norvegicus; test: Effective dose that antagonized arrhythmias evoked by coronary artery ligation in the rat was measured at 1.0 mg/kg dose; assay type: functional
[18] = test system: Rattus norvegicus; test: Compound was tested for antagonism of Ventricular Fibrilloflutter (VF) evoked by coronary artery ligation in the rat measured at 0.5 mg/kg dose; assay type: functional, Heart; outline: as §4
[19] = species on record: Cavia porcellus; test: Compound was tested for antiarrhythmic activity expressed as action potential height (AP) in guinea pig atria at 2(ug/mL) concentration; assay type: functional, Heart
Outline: (§5)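 Guinea pig left atria pinned in a recording chamber, superfused with carbogen-gassed Krebs solution at 35 ± 0.5 °C and electrically stimulated. Transmembrane action potentials were recorded with conventional microelectrodes, giving RMP, AP height, APD50, APD90 and maximum rate of depolarization. Values are mean ± SEM from n cells across five preparations.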

[20] = species on record: Cavia porcellus; test: Compound was tested for antiarrhythmic activity (time taken to reach 50% repolarization) in guinea pig atria at 2(ug/mL) concentration; assay type: functional, Heart; outline: as §5
[21] = species on record: Cavia porcellus; test: Compound was tested for antiarrhythmic activity (time taken to reach 50% repolarization) in guinea pig atria at 4(ug/mL) concentration; assay type: functional, Heart; outline: as §5
[22] = species on record: Cavia porcellus; test: Compound was tested for antiarrhythmic activity (time taken to reach 50% repolarization) in guinea pig atria at 8(ug/mL) concentration; assay type: functional, Heart; outline: as §5
[23] = species on record: Cavia porcellus; test: Compound was tested for antiarrhythmic activity (time taken to reach 90% repolarization) in guinea pig atria at 2(ug/mL) concentration; assay type: functional, Heart; outline: as §5
[24] = species on record: Cavia porcellus; test: Compound was tested for antiarrhythmic activity (time taken to reach 90% repolarization) in guinea pig atria at 4(ug/mL) concentration; assay type: functional, Heart; outline: as §5
[25] = species on record: Cavia porcellus; test: Compound was tested for antiarrhythmic activity (time taken to reach 90% repolarization) in guinea pig atria at 8(ug/mL) concentration; assay type: functional, Heart; outline: as §5
[26] = species on record: Cavia porcellus; test: Compound was tested for antiarrhythmic activity expressed as action potential height (AP) in guinea pig atria at 4(ug/mL) concentration; assay type: functional, Heart; outline: as §5
[27] = species on record: Cavia porcellus; test: Compound was tested for antiarrhythmic activity expressed as action potential height (AP) in guinea pig atria at 8(ug/mL) concentration; assay type: functional, Heart; outline: as §5
[28] = species on record: Cavia porcellus; test: Compound was tested for antiarrhythmic activity (maximum rate of phase 0 depolarization- MRD) in guinea pig atria at 2(ug/mL) concentration; assay type: functional, Heart; outline: as §5
[29] = species on record: Cavia porcellus; test: Compound was tested for antiarrhythmic activity (maximum rate of phase 0 depolarization- MRD) in guinea pig atria at 4(ug/mL) concentration; assay type: functional, Heart; outline: as §5
[30] = species on record: Cavia porcellus; test: Compound was tested for antiarrhythmic activity (maximum rate of phase 0 depolarization- MRD) in guinea pig atria at 8(ug/mL) concentration; assay type: functional, Heart; outline: as §5
[31] = species on record: Cavia porcellus; test: Compound was tested for antiarrhythmic activity expressed as resting membrane potential (RMP) in guinea pig atria at 2 ug/mL concentration; assay type: functional; conditions: Heart; outline: as §5
[32] = species on record: Cavia porcellus; test: Compound was tested for antiarrhythmic activity expressed as resting membrane potential (RMP) in guinea pig atria at 4 ug/mL concentration; assay type: functional; conditions: Heart; outline: as §5
[33] = species on record: Cavia porcellus; test: Compound was tested for antiarrhythmic activity expressed as resting membrane potential (RMP) in guinea pig atria at 8 ug/mL concentration; assay type: functional; conditions: Heart; outline: as §5
[34] = test system: Rattus norvegicus; test: Compound that antagonized arrhythmias evoked by coronary artery ligation in the rat was measured at 1.0 mg/kg dose; assay type: functional; outline: as §4
[35] = species on record: Rattus norvegicus; test: Maximum increase in heart rate evoked by isoprenaline; assay type: functional; outline: as §3
[36] = test system: Rattus norvegicus; test: Effect of teh compound on heart rate on 1 min post isoprenaline induced tachycardia in the anesthetized rat at 2.0 mg/kg dose.; assay type: functional; outline: as §2
[37] = test system: Rattus norvegicus; test: Effective dose that antagonized arrhythmias evoked by coronary artery ligation in the rat was measured at 0.01 mg/kg dose; assay type: functional
[38] = test system: Rattus norvegicus; test: Compound was tested for antagonism of Ventricular Fibrilloflutter (VF) evoked by coronary artery ligation in the rat measured at 0.01 mg/kg dose; assay type: functional, Heart; conditions: dose 0.1 mg/kg; in the assay text read “0.1 mg/kg” for “0.01 mg/kg”; outline: as §4
[39] = test system: Rattus norvegicus; test: Compound was tested for antagonism of Ventricular Fibrilloflutter (VF) evoked by coronary artery ligation in the rat measured at 0.05 mg/kg dose; assay type: functional, Heart; outline: as §4

Row | Structure (SMILES) | EC25 [1] [µg/mL] | ED50 [2] [mg/kg] | ED50 [3] | VF [8] [%] | Change [10] [%] | Increase [11] [%] | Heart rate [12] [beats min-1] | Heart rate [13] [beats min-1] | further results
1 | CNC1CC[C@H]2[C@@H]3CCc4cc(O)ccc4[C@H]3CC[C@]12C (stereo partly drawn) | 2.09 (≈ 7.32 µM) | 8.2 |  |  |  |  |  |  | 
2 | CC(C)NCC(O)COc1ccc2c(c1)CC[C@@H]1[C@@H]2CC[C@]2(C)C(N(C)C)CC[C@@H]12 (stereo partly drawn) | 16.1 (≈ 38.8 µM) |  | inactive | 29 | -4.4 | 1.6 |  |  | ED50 at 2 mg/kg [4]: < 1 mg/kg; Heart rate [5]: 387 beats min-1; Heart rate [6]: 405 beats min-1; Heart rate [7]: 393 beats min-1; VF [9]: 14%
3 | CNC1CC[C@H]2[C@@H]3CCc4cc(OCC(O)CNC(C)(C)C)ccc4[C@H]3CC[C@]12C (stereo partly drawn) | 25.8 (≈ 62.2 µM) |  | inactive |  | -13.4 | 0 | 335 | 387 | ED50 at 2 mg/kg [4]: < 2 mg/kg; Heart rate [14]: 335 beats min-1; VF [9]: 0%
4 | CCCNCC(O)COc1ccccc1C(=O)CCc1ccccc1 (stereo not drawn) [PROPAFENONE] | 1.85 (≈ 5.42 µM) | 24.3 |  |  | -11.7 | 13.8 |  |  | ED50 [15]: 0.7 mg/kg; Heart rate [5]: 391 beats min-1; Heart rate [6]: 443 beats min-1; Heart rate [16]: 445 beats min-1
5 | CN(C)C1[C@H](O)C[C@H]2[C@@H]3CCc4cc(OCC(O)CNC(C)(C)C)ccc4[C@H]3CC[C@]12C (stereo partly drawn) | 17.1 (≈ 38.5 µM) |  | inactive | 38 | -17.3 | 4.6 | 325 | 393 | ED50 [17]: 0.5 mg/kg; Heart rate [14]: 340 beats min-1; VF [18]: 44%; VF [9]: 0%
6 | CC(C)NCC(O)COc1ccc2c(c1)CC[C@@H]1[C@@H]2CC[C@]2(C)C(N(C)C)[C@H](O)C[C@@H]12 (stereo partly drawn) | 13.7 (≈ 31.8 µM) |  | inactive | 13 | -7.1 |  | 366 | 394 | AP [19]: 83.8 mV; APD50 [20]: 26 ms; APD50 [21]: 20.7 ms; APD50 [22]: 19.5 ms; APD90 [23]: 69.8 ms; APD90 [24]: 64.8 ms; APD90 [25]: 64.9 ms; AP [26]: 81.6 mV; AP [27]: 79.5 mV; MRD [28]: 139.5 V s-1; MRD [29]: 124 V s-1; MRD [30]: 139.3 V s-1; RMP [31]: 71 mV; RMP [32]: 70.4 mV; RMP [33]: 69.1 mV; ED50 at 1 mg/kg [34]: < 1 mg/kg; Increase [35]: 0%; Heart rate [36]: 366 beats min-1
7 | CNC1[C@H](O)C[C@H]2[C@@H]3CCc4cc(OCC(O)CNC(C)C)ccc4[C@H]3CC[C@]12C (stereo partly drawn) | 21 (≈ 50.4 µM) |  | inactive |  |  |  |  |  | 
8 | CC(=O)Oc1ccc2c(c1)CC[C@@H]1[C@@H]2CC[C@]2(C)C(N(C)C)[C@H](O)C[C@@H]12 (stereo partly drawn) | 0.99 (≈ 2.77 µM) | 6.5 |  |  |  |  |  |  | 
9 | CN(C)C1CC[C@H]2[C@@H]3CCc4cc(O)ccc4[C@H]3CC[C@]12C (stereo partly drawn) | 1.65 (≈ 5.51 µM) | 4.4 |  |  |  |  |  |  | 
10 | CN(C)C1CC[C@H]2[C@@H]3CCc4cc(OCC(O)CNC(C)(C)C)ccc4[C@H]3CC[C@]12C (stereo partly drawn) | 24.1 (≈ 56.2 µM) |  | inactive | 0 | -6.9 | 3.4 |  |  | ED50 [37]: 0.05 mg/kg; VF [38]: 25%; VF [39]: 38%; Heart rate [5]: 363 beats min-1; Heart rate [6]: 390 beats min-1; Heart rate [7]: 376 beats min-1
11 | CNC1CC[C@H]2[C@@H]3CCc4cc(OCC(O)CNC(C)C)ccc4[C@H]3CC[C@]12C (stereo partly drawn) | 11.9 (≈ 29.7 µM) |  | inactive |  | -22.6 | 1 | 315 | 407 | Heart rate [36]: 318 beats min-1
